Results on 1 molecule are retold here after ChEMBL document CHEMBL5705899 (Biochem J, 2014).

The target of assay [1] is Phosphatidylinositol 4-kinase alpha (Homo sapiens, UniProt P42356). The experiment in a line: Inhibition of PI4Kalpha (unknown origin) using D-myo-PtdIns as substrate incubated for 45 mins by ADP-Glo assay. The method, boiled down: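 PI4Kα: 1 nM enzyme, 72 μM ATP, 25 μM PtdIns. PI4Kβ: 2 nM enzyme, 220 μM ATP, 50 μM PtdIns. Reactions ran 45 min at ambient temperature; ADP-Glo reagent was added for 40 min, then detection reagent for 30 min, then luminescence was read.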
Chain of Phosphatidylinositol 4-kinase alpha (P42356 whole entry): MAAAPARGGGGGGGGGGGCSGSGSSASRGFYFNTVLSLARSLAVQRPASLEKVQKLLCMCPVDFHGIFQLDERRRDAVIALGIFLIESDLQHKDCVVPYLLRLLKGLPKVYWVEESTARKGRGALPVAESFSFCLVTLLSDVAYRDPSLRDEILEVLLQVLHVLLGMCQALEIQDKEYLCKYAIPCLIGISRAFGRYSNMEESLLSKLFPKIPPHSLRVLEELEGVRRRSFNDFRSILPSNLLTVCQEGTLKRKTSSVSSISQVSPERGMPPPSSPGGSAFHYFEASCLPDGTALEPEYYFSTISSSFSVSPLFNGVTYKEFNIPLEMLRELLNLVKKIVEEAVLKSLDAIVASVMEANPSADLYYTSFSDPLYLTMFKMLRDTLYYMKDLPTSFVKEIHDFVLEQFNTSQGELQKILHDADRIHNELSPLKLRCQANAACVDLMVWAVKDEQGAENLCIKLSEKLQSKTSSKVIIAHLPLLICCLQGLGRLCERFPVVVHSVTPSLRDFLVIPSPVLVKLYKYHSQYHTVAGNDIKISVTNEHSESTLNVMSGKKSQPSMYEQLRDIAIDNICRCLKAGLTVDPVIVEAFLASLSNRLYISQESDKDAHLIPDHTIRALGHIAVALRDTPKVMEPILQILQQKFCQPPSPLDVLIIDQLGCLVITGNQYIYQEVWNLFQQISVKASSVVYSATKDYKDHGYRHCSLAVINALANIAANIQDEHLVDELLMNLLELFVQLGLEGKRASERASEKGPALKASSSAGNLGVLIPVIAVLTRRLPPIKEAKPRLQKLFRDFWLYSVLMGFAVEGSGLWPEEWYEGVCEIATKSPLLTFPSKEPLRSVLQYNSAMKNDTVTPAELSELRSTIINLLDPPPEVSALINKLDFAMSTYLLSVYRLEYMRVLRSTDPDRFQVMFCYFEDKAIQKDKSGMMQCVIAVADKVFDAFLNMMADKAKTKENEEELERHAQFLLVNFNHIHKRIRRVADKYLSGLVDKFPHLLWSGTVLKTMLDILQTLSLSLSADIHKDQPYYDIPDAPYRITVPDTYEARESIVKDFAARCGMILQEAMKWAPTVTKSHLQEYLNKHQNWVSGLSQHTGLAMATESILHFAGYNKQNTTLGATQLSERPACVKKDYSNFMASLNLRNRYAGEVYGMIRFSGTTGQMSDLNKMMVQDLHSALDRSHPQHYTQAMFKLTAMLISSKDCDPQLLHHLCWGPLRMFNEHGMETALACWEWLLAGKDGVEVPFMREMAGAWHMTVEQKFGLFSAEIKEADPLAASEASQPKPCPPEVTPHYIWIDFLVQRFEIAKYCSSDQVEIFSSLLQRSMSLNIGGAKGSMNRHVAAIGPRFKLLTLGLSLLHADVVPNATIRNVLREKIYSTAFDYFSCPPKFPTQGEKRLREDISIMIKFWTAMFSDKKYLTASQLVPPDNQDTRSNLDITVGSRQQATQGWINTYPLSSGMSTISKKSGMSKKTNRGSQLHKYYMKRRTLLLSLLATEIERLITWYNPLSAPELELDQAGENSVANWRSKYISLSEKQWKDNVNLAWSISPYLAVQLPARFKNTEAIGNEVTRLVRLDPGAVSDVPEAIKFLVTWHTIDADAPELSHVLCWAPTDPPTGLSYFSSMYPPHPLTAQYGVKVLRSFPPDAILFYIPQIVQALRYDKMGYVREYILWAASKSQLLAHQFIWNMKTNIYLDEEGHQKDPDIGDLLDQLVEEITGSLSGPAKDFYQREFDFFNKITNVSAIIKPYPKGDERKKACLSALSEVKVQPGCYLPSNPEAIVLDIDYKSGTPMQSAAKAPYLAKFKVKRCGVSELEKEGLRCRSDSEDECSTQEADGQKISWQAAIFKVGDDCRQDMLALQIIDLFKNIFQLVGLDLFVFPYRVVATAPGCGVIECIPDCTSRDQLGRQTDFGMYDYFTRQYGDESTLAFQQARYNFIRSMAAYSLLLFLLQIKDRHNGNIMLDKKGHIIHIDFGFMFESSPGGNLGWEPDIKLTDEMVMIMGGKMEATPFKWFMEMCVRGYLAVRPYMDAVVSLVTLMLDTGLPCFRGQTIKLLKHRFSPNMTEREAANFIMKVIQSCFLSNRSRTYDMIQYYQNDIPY
For orientation: ADP-Glo first removes unused ATP, then detects ADP through luciferase.

The target in assay [2] is Ribosomal protein S6 kinase alpha-3 (Homo sapiens) (UniProt P51812). The experiment in a line: Inhibition of recombinant human N-terminal His6-tagged RSK2 (2 to 740 residues) expressed in baculovirus infected Sf21 cells assessed as remaining activity at 1 uM using KKLNRTLSVA as substrate incubated for 30 mins in presence of [gamma-33P]ATP by filter binding method relative to control.

Assay [3] has as its target Calcium/calmodulin-dependent protein kinase type IV (Homo sapiens) (UniProt Q16566). The experiment in a line: Inhibition of human CAMK4 at 1 uM using JUN as substrate in presence of 33P-ATP by ProQinase assay.
Assay [4] has as its target Ribosomal protein S6 kinase alpha-6 (Homo sapiens) (UniProt Q9UK32). The experiment in a line: Inhibition of human RPS6KA6 at 1 uM using RBER-GSK3 as substrate in presence of 33P-ATP by ProQinase assay.
For assay [5], the target named is Serine/threonine-protein kinase 16 (Homo sapiens) (UniProt O75716). The assay can be described thus: Inhibition of recombinant human N-terminal GST-tagged MPSK1 (1 to 305 residues) expressed in Escherichia coli assessed as remaining activity at 1 uM using RRHYYYDTHTNTYYLRTFGHNTRR as substrate incubated for 30 mins in presence of [gamma-33P]ATP by filter binding method relative to control.
Chain of Serine/threonine-protein kinase 16 (Homo sapiens) (O75716 whole entry, the tested form may be a part): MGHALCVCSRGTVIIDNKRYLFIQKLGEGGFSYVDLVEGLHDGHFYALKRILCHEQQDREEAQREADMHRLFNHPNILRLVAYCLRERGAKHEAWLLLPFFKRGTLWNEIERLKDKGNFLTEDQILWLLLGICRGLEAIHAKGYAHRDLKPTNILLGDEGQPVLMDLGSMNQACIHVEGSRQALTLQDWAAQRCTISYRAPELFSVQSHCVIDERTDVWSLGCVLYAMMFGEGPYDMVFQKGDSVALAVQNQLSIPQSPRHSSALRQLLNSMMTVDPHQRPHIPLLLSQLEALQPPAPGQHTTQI

Assay [6] concerns the target Tyrosine-protein kinase ITK/TSK (Homo sapiens) (UniProt Q08881). The experiment in a line: Inhibition of human ITK at 1 uM using polyEY as substrate in presence of 33P-ATP by ProQinase assay.
Assay [7] concerns the target MAP/microtubule affinity-regulating kinase 4 (Homo sapiens) (UniProt Q96L34). The assay can be described thus: Inhibition of recombinant human N-terminal His6-tagged MARK4 (2 to 752 residues) expressed in baculovirus infected Sf21 cells assessed as remaining activity at 1 uM using KKKVSRSGLYRSPSMPENLNRPR as substrate incubated for 30 mins in presence of [gamma-33P]ATP by filter binding method relative to control.

The target in assay [8] is Maternal embryonic leucine zipper kinase (Homo sapiens) (UniProt Q14680). The experiment in a line: Inhibition of recombinant human N-terminal GST/C-terminal His6-tagged MELK (2 to 651 residues) expressed in Escherichia coli assessed as remaining activity at 1 uM using KKLNRTLSFAEPG as substrate incubated for 30 mins in presence of [gamma-33P]ATP by filter binding method relative to control.

Assay [9] addresses Angiopoietin-1 receptor (Homo sapiens) (UniProt Q02763). The experiment in a line: Inhibition of recombinant human N-terminal His6-tagged TIE2 (771 to 1124 residues) expressed in baculovirus infected Sf21 cells assessed as remaining activity at 1 uM using Poly(Glu,Tyr) as substrate incubated for 30 mins in presence of [gamma-33P]ATP by filter binding method relative to control.

Assay [10] concerns the target Receptor-interacting serine/threonine-protein kinase 2 (Homo sapiens) (UniProt O43353). The assay can be described thus: Inhibition of human RIPK2 at 1 uM using RBER-CHKtide as substrate in presence of 33P-ATP by ProQinase assay.
The target of assay [11] is Cyclin-dependent kinase 5/CDK5 activator 1 (Homo sapiens) (UniProt Q00535+Q15078). The experiment in a line: Inhibition of human CDK5/p35NCK at 1 uM using RBER-CHKtide as substrate in presence of 33P-ATP by ProQinase assay. Type of assay: protein-complex assay.
Chain of Cyclin-dependent kinase 5/CDK5 activator 1 (Homo sapiens) (Q00535 whole entry, the tested form may be a part): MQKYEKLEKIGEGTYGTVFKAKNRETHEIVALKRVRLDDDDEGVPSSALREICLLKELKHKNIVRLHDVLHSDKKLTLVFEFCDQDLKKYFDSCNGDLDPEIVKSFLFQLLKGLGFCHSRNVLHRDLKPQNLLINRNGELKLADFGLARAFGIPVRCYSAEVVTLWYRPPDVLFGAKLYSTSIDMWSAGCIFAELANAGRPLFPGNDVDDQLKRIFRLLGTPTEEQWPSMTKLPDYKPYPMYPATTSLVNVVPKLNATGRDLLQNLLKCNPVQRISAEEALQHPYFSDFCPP
Chain of Cyclin-dependent kinase 5/CDK5 activator 1 (Homo sapiens) (Q15078 99-307 partner limits assumed): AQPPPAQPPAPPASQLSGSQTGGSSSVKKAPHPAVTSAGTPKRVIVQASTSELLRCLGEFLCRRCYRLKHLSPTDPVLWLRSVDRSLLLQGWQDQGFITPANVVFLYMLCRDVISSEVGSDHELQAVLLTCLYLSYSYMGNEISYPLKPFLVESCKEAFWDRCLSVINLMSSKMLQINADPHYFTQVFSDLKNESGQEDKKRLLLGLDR
Assay [12] deals with Mitogen-activated protein kinase 9 (Homo sapiens) (UniProt P45984). The experiment in a line: Inhibition of recombinant human N-terminal His6-tagged JNK2 (1 to 424 residues) expressed in baculovirus infected Sf21 cells assessed as remaining activity at 1 uM using ATF2 as substrate incubated for 30 mins in presence of [gamma-33P]ATP by filter binding method relative to control.

Assay [13] concerns the target Mitogen-activated protein kinase kinase kinase 11 (Homo sapiens) (UniProt Q16584). The assay can be described thus: Inhibition of human MAP3K11 at 1 uM using MBP as substrate in presence of 33P-ATP by ProQinase assay.
In assay [14] the target is Eukaryotic translation initiation factor 2-alpha kinase 3 (Homo sapiens) (UniProt Q9NZJ5). The experiment in a line: Inhibition of human EIF2AK3 at 1 uM using casein as substrate in presence of 33P-ATP by ProQinase assay.
The target of assay [15] is cGMP-dependent protein kinase 1 (Homo sapiens) (UniProt Q13976). The experiment in a line: Inhibition of human PRKG1 at 1 uM using 3xChocktide-PKC as substrate in presence of 33P-ATP by ProQinase assay.
For assay [16], the target named is Activin receptor type-1B (Homo sapiens) (UniProt P36896). The experiment in a line: Inhibition of human ACVR1B at 1 uM using RBER-CHKtide as substrate in presence of 33P-ATP by ProQinase assay.
Chain of Activin receptor type-1B (Homo sapiens) (P36896 whole entry): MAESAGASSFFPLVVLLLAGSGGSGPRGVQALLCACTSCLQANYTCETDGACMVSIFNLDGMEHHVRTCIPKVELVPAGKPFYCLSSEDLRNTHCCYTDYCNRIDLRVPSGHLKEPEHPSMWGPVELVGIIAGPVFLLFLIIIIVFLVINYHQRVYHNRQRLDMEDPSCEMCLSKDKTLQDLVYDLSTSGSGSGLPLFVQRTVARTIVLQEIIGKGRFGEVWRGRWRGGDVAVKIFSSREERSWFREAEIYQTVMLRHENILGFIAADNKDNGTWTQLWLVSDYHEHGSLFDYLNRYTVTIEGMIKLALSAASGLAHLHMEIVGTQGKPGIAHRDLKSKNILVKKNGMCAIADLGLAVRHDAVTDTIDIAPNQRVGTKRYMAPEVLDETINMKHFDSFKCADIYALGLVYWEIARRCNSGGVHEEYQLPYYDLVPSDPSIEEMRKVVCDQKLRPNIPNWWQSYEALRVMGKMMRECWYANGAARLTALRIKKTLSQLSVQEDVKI
Assay [17] has as its target Serine/threonine-protein kinase TAO3 (Homo sapiens) (UniProt Q9H2K8). The experiment in a line: Inhibition of human TAOK3 at 1 uM using 3xChocktide-PKC as substrate in presence of 33P-ATP by ProQinase assay.
The target of assay [18] is Serine/threonine-protein kinase 16 (Homo sapiens) (UniProt O75716). The assay can be described thus: Inhibition of human TSF1 at 1 uM using casein as substrate in presence of 33P-ATP by ProQinase assay.
For assay [19], the target named is RAC-gamma serine/threonine-protein kinase (Homo sapiens) (UniProt Q9Y243). The experiment in a line: Inhibition of human AKT3 at 1 uM using RBER-GSK3 as substrate in presence of 33P-ATP by ProQinase assay.
Chain of RAC-gamma serine/threonine-protein kinase (Homo sapiens) (Q9Y243 whole entry): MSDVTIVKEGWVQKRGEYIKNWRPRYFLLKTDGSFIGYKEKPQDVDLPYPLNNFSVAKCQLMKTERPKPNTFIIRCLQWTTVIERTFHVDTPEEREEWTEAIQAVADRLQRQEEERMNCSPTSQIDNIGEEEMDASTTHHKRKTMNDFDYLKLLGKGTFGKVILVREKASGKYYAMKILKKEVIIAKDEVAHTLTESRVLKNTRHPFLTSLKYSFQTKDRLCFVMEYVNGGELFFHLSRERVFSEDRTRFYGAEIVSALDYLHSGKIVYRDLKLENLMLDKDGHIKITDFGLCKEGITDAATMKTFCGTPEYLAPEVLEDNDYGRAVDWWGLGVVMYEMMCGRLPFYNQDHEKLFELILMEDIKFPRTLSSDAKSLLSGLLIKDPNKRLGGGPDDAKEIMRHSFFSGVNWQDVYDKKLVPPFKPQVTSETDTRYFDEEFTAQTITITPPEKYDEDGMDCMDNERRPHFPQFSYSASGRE
Assay [20] has as its target Serine/threonine-protein kinase Nek11 (Homo sapiens) (UniProt Q8NG66). The experiment in a line: Inhibition of human NEK11 at 1 uM using MBP as substrate in presence of 33P-ATP by ProQinase assay.
Assay [21] deals with Protein-tyrosine kinase 6 (Homo sapiens) (UniProt Q13882). The experiment in a line: Inhibition of human BRK at 1 uM using polyEy as substrate in presence of 33P-ATP by ProQinase assay.
Chain of Protein-tyrosine kinase 6 (Homo sapiens) (Q13882 whole entry, looked up): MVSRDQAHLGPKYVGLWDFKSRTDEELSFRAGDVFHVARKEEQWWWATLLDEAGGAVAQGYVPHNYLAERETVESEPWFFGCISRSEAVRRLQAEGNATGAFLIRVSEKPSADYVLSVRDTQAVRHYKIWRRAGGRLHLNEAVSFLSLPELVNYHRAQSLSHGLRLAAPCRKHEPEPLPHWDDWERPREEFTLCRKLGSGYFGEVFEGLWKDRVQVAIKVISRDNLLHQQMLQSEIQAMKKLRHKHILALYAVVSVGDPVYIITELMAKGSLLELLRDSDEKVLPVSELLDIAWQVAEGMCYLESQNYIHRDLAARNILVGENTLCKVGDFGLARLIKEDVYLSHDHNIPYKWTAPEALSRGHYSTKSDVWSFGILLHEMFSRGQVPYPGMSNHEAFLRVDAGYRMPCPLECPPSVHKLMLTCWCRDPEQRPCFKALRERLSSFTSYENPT
In assay [22] the target is Serine/threonine-protein kinase Chk1 (Homo sapiens) (UniProt O14757). The experiment in a line: Inhibition of human CHK1 at 1 uM using RBER-CHKtide as substrate in presence of 33P-ATP by ProQinase assay.
Assay [23] deals with Serine/threonine-protein kinase PAK 1 (Homo sapiens) (UniProt Q13153). The assay can be described thus: Inhibition of human PAK1 at 1 uM using RBER-CHKtide as substrate in presence of 33P-ATP by ProQinase assay.
For assay [24], the target named is Phosphatidylinositol 4-kinase type 2-alpha (Homo sapiens, UniProt Q9BTU6). The experiment in a line: Inhibition of PI4K2alpha (unknown origin) at 1 uM.

Calls of active or inactive are those of the source. The calls are words filed in the database; no cut-off is given here.

Usually IC50 stands for the concentration that inhibits the measured activity by half. High values mean a need for much substance, low ones inhibition by little substance.

Chain of Calcium/calmodulin-dependent protein kinase type IV (Homo sapiens) (Q16566 whole entry): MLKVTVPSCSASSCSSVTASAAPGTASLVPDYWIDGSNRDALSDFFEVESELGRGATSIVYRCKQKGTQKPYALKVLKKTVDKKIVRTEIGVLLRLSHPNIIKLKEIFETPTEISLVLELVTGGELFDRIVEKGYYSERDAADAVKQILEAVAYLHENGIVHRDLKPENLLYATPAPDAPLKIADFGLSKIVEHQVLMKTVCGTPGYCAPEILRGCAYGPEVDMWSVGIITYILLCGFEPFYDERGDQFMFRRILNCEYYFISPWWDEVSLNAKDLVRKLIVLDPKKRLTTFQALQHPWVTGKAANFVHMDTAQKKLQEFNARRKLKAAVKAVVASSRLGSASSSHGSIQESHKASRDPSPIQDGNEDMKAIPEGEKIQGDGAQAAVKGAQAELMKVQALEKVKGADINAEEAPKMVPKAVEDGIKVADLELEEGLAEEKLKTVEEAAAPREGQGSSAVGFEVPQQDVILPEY

Consider `CC(C)(O)CNc1ncc(-c2ccnc(Nc3ccnc(Cl)c3)n2)c(CC2CC2)n1`, for which, in [1], half-maximal inhibition (IC50) was put at 4.07 µM. Moreover, the Activity in assay [2] worked out at 103%; in assay [5], 118%; in assay [7], 115%; in [8], 108%; in assay [9], 93%; in assay [12], 113%. Further, the inhibition entry in [3], in assay [4], in [6], in assay [10], in assay [11] and in assay [13] was “inactive” in each case. For the same molecule, the inhibition entry in [14], in assay [15], in assay [16], in assay [17], in [18] and in assay [19] was “inactive” in each case. Moreover, the inhibition entry in assay [20], in [21], in [22], in [23] and in [24] was “inactive” in each case.
